Values after ≈ are worked out from the molar mass of the structure shown. Blank lines part the entries; values can stand above or below the compound they belong to.
What was measured:
Coagulation factor X [1] = biological target: Coagulation factor X (Homo sapiens, UniProt P00742); experiment: Binding affinity to human F10a
[2] = Apparent permeability across Caco-2 cells; assay type: ADME, cell-based; settings: human
[3] = Clearance in dog at 0.4 mg/kg, iv and 0.2 mg/kg, po; assay type: ADME, organism-based, Canis lupus familiaris; settings: in vivo
Procedure, shortened: (§1)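 Dog pharmacokinetics from cassette (N-in-one) dosing of compounds as TFA salts: 0.4 mg/kg iv and 0.2 mg/kg po, n = 2 animals.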

[4] = Volume of distribution at steady state in dog at 0.4 mg/kg, iv and 0.2 mg/kg, po; assay type: ADME, organism-based, Canis lupus familiaris; settings: in vivo, read-out: Vdss; procedure, shortened: as §1
[5] = Half life in dog at 0.2 mg/kg, po; assay type: ADME, organism-based, Canis lupus familiaris; design: dose 0.2 mg/kg, route oral; settings: in vivo; procedure, shortened: as §1
Oryctolagus cuniculus = organism: Oryctolagus cuniculus; experiment: Inhibition of thrombus formation in rabbit arteriovenous shunt thrombosis model; assay type: functional, organism-based
[6] = Half life in human liver microsomes; assay type: ADME, Microsome
[7] = Protein binding in human serum by equilibrium dialysis; assay type: ADME, cell-free; settings: read-out: PB (converted)
[8] = (§2) Oral bioavailability in dog at 0.2 mg/kg, po; assay type: ADME, organism-based, Canis lupus familiaris; settings: in vivo; procedure, shortened: as §1
Prothrombin = Prothrombin (Homo sapiens, UniProt P00734); experiment: Inhibition of human thrombin
Trypsin = Trypsin (Homo sapiens, UniProt P07477+P07478+P35030); experiment: Inhibition of human trypsin; assay type: protein assay
[9] = Aqueos solubility in saline; assay type: ADME
Coagulation factor X [10] = biological target: T1, Coagulation factor X (Oryctolagus cuniculus, UniProt O19045); experiment: Binding affinity to rabbit F10a
T1 sequence (O19045 whole entry): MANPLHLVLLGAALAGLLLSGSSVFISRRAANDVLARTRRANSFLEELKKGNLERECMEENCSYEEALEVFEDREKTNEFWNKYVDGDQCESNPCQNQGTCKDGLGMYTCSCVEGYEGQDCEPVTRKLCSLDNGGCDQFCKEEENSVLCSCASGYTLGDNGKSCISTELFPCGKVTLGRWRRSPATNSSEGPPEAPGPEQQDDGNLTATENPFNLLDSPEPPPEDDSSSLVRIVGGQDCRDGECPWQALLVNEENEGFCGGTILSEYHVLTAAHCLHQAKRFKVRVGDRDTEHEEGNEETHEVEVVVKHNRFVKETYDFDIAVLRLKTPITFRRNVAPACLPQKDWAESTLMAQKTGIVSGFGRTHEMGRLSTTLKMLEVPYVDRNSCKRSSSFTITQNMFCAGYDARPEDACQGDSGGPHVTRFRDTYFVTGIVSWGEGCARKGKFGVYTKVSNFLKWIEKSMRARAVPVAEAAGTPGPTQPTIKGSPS

Canis familiaris = experiment: as §2; assay type: ADME, organism-based, Canis lupus familiaris; settings: in vivo; procedure, shortened: as §1

Sequence of Coagulation factor X (Homo sapiens, UniProt P00742) (P00742 41-179 limits assumed): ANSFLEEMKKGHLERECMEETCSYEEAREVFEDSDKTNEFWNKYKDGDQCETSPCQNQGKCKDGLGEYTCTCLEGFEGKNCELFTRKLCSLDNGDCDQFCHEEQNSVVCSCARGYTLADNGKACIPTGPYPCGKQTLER
Sequence of Coagulation factor X (Homo sapiens, UniProt P00742) (P00742 235-488 limits assumed): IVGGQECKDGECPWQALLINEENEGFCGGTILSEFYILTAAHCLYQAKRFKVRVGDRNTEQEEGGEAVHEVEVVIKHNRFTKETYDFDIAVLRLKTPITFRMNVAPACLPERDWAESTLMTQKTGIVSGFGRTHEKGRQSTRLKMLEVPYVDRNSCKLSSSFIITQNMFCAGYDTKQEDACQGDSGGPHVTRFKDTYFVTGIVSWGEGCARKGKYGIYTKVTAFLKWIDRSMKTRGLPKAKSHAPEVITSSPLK

SMILES: Nc1noc2ccc(-n3nc(C(F)(F)F)c4c3C(=O)N(c3ccc(-c5ccccc5CN5CC[C@@H](O)C5)cc3)CC4)cc12
clearance [3]: 5.83 mL/min/kg
Vd [4]: 1.6 L/kg
half-life [5]: 5.1 h
IC50 (Oryctolagus cuniculus): 0.14 µM
half-life [6]: 0.7 h
fraction unbound [7]: 0.03

SMILES: COc1ccc(-n2nc(C(N)=O)c3c2C(=O)N(c2ccc(-c4ccccc4CN(C)C)cc2)CC3)cc1
Ki (Coagulation factor X [1]): 0.00024 µM
clearance [3]: 33.3 mL/min/kg
Vd [4]: 6.1 L/kg
half-life [5]: 3.6 h
bioavailability [8]: 56%
Papp [2]: 2.3 ×10⁻⁶ cm/s
IC50 (Oryctolagus cuniculus): 0.175 µM

SMILES: CNc1ccc(N2CCc3c(C(F)(F)F)nn(-c4ccc(OC)cc4)c3C2=O)cc1
Ki (Coagulation factor X [1]): 0.61 µM
Ki (Prothrombin): > 6.3 µM

SMILES: COc1ccc(-n2nc(C(F)(F)F)c3c2C(=O)N(c2ccc(N4CCCCC4=O)cc2)CC3)cc1
Ki (Coagulation factor X [1]): 0.00023 µM
Ki (Prothrombin): 4.4 µM

SMILES: COc1ccc(-n2nc(C(F)(F)F)c3c2C(=O)N(c2ccc(N)cc2)CC3)cc1
Ki (Prothrombin): > 6.3 µM

SMILES: COc1ccc(-n2nc(C(F)(F)F)c3c2C(=O)N(c2ccc(NC(C)=O)cc2)CC3)cc1
Ki (Coagulation factor X [1]): 0.18 µM
Ki (Prothrombin): > 6.3 µM

SMILES: COc1ccc(-n2nc(C(N)=O)c3c2C(=O)N(c2ccc(N4CCCCC4=O)cc2)CC3)cc1 [APIXABAN]
clearance [3]: 0.333 mL/min/kg
Vd [4]: 0.2 L/kg
half-life [5]: 5.8 h
bioavailability [8]: 58%
IC50 (Oryctolagus cuniculus): 0.329 µM
solubility [9]: 50 µg/mL (≈ 109 µM)
Ki (Coagulation factor X [10]): 0.00017 µM

SMILES: CN(C)Cc1nccn1-c1ccc(NC(=O)c2cc(C(F)(F)F)nn2-c2ccc3onc(N)c3c2)c(F)c1 [RAZAXABAN]
Vd [4]: 3.4 L/kg
half-life [5]: 5.3 h
F (Canis familiaris): 84%
half-life [6]: 0.633 h
fraction unbound [7]: 0.09

More lines, now with the values ahead:

Ki (Coagulation factor X [1]): 0.00097 µM
Papp [2]: 1.2 ×10⁻⁶ cm/s
SMILES: COc1ccc(-n2nc(C(N)=O)c3c2C(=O)N(c2ccc(-c4ccccc4CN)cc2)CC3)cc1

Ki (Coagulation factor X [1]): 0.002 µM
Ki (Prothrombin): 0.95 µM
Ki (Trypsin): > 3 µM
SMILES: COc1ccc(-n2nc(N(C)C(=O)OC(C)(C)C)c3c2C(=O)N(c2ccc(-c4ccccc4CN4CC[C@@H](O)C4)cc2)CC3)cc1

Ki (Coagulation factor X [1]): 0.00033 µM
Ki (Prothrombin): 0.1 µM
Ki (Trypsin): > 3 µM
SMILES: COc1ccc(-n2nc(C#N)c3c2C(=O)N(c2ccc(-c4ccccc4CN4CC[C@@H](O)C4)cc2)CC3)cc1

Ki (Coagulation factor X [1]): 0.00048 µM
Ki (Prothrombin): 0.98 µM
Ki (Trypsin): > 3 µM
SMILES: COc1ccc(-n2nc(Cn3nccn3)c3c2C(=O)N(c2ccc(-c4ccccc4CN4CC[C@@H](O)C4)cc2)CC3)cc1

Ki (Coagulation factor X [1]): 0.00025 µM
Ki (Prothrombin): 1.9 µM
Ki (Trypsin): > 3 µM
SMILES: COc1ccc(-n2nc(Cn3cncn3)c3c2C(=O)N(c2ccc(-c4ccccc4CN4CC[C@@H](O)C4)cc2)CC3)cc1

Ki (Coagulation factor X [1]): 0.00085 µM
Ki (Prothrombin): 0.97 µM
Ki (Trypsin): > 3 µM
clearance [3]: 43 mL/min/kg
Vd [4]: 3.7 L/kg
half-life [5]: 1.8 h
bioavailability [8]: 7%
Papp [2]: 0.9 ×10⁻⁶ cm/s
SMILES: COc1ccc(-n2nc(Cn3cnnn3)c3c2C(=O)N(c2ccc(-c4ccccc4CN4CC[C@@H](O)C4)cc2)CC3)cc1

Ki (Coagulation factor X [1]): 0.0011 µM
Ki (Prothrombin): 1 µM
Ki (Trypsin): > 3 µM
SMILES: COc1ccc(-n2nc(Cn3ncnn3)c3c2C(=O)N(c2ccc(-c4ccccc4CN4CC[C@@H](O)C4)cc2)CC3)cc1

Ki (Coagulation factor X [1]): 0.00063 µM
Ki (Prothrombin): 12 µM
Ki (Trypsin): > 3 µM
SMILES: COc1ccc(-n2nc(-c3nnn[nH]3)c3c2C(=O)N(c2ccc(-c4ccccc4CN4CC[C@@H](O)C4)cc2)CC3)cc1

Ki (Coagulation factor X [1]): 0.0017 µM
Ki (Prothrombin): 4.8 µM
Ki (Trypsin): > 3 µM
SMILES: CNc1nn(-c2ccc(OC)cc2)c2c1CCN(c1ccc(-c3ccccc3CN3CC[C@@H](O)C3)cc1)C2=O

Ki (Coagulation factor X [1]): 0.00067 µM
Ki (Prothrombin): 12 µM
Ki (Trypsin): > 3 µM
clearance [3]: 41.2 mL/min/kg
Vd [4]: 4.9 L/kg
half-life [5]: 2.8 h
bioavailability [8]: 24%
Papp [2]: 1.6 ×10⁻⁶ cm/s
SMILES: COc1ccc(-n2nc(Cn3ccnn3)c3c2C(=O)N(c2ccc(-c4ccccc4CN4CC[C@@H](O)C4)cc2)CC3)cc1

Ki (Coagulation factor X [1]): 0.0003 µM
clearance [3]: 25 mL/min/kg
Vd [4]: 5.6 L/kg
half-life [5]: 3.5 h
bioavailability [8]: 53%
Papp [2]: 3.5 ×10⁻⁶ cm/s
SMILES: COc1ccc(-n2nc(C(N)=O)c3c2C(=O)N(c2ccc(-c4ccccc4CN4CCCC4)cc2)CC3)cc1

Reference: ChEMBL document CHEMBL1137566 (J Med Chem, 2007)
